Results on 3 molecules are retold here after ChEMBL document CHEMBL1130129, “Immunologically specific activation of a cephalosporin derivative of mitomycin C by monoclonal antibody beta-lactamase conjugates” (J Med Chem, 1997).

What all share (assay type): functional, cell-based
The subject of assay [1] is Clone 62. The experiment in a line: Inhibitory activity against clone62, a mouse melanoma cell line in absence of Enterobacter cloacae bL. The method, boiled down:
(§1)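 Cells plated at 4000 or 8000/well in IMDM with 10% FBS, left to adhere 18 h at 37 °C, then washed with RPMI/10% FBS. Compound exposure 1 h at 37 °C with no enzyme, followed by IMDM wash and 18 h culture. [3H]thymidine pulse at 1 µCi/well (18 h at 4000 cells/well, 6 h at 8000). IC50 is the concentration giving 50% incorporation versus untreated cells; mean of five experiments.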

For assay [2], the system named is H2987 cell line. The experiment in a line: Inhibitory activity against H2987, human lung adenocarcinoma cell line in presence of Enterobacter cloacae bL. The method, boiled down:
(§2)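 Adherent cells (4000 or 8000/well, 18 h, 37 °C, IMDM/10% FBS) washed with RPMI/10% FBS. Exposed 1 h at 37 °C to graded compound concentrations together with purified E. cloacae β-lactamase (10 µg/mL), then washed and cultured 18 h. [3H]thymidine pulse at 1 µCi/well (18 h or 6 h by seeding density). IC50 is 50% incorporation relative to untreated controls; five independent experiments.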

Assay [3] deals with Clone 62. As to the kind of experiment: Inhibitory activity against clone62, a mouse melanoma cell line in presence of Enterobacter cloacae bL. The method, boiled down:
as §2

Assay [4] has as its system H2987 cell line. The experiment in a line: Inhibitory activity against H2987, human lung adenocarcinoma cell line in absence of Enterobacter cloacae bL. The method, boiled down:
as §1

`CO[C@@]12[C@H](COC(N)=O)C3=C(C(=O)C(C)=C(NCC4=C(C(=O)O)N5C(=O)[C@@H](NC(=O)Cc6ccccc6)[C@H]5SC4)C3=O)N1C[C@@H]1N[C@@H]12`: the IC50 in assay [1] is 3500 nM; in assay [2], 2800 nM; in assay [3] it was 1400 nM; in assay [4], 10400 nM.

Consider `CO[C@@]12[C@H](COC(N)=O)C3=C(C(=O)C(C)=C(NCC4=C(C(=O)O)N5C(=O)[C@@H](NC(=O)CCCC(=O)O)[C@H]5SC4)C3=O)N1C[C@@H]1N[C@@H]12`, for which the IC50 in assay [1] worked out at 30100 nM; in assay [2] it was 1200 nM; in assay [3] it was 3000 nM; in assay [4], 26400 nM.

On to `CO[C@@]12[C@H](COC(N)=O)C3=C(C(=O)C(C)=C(N)C3=O)N1C[C@@H]1N[C@@H]12` [MITOMYCIN], for which the values for the IC50 in assay [1] and in assay [4] were 1500 nM and 1600 nM, respectively.
